Activity calls are given as the source filed them. No cut-off for these calls is given here.
Experiments:
Assay type in all cases: functional, cell-based
[1] = tested on: HepG2; test: Cytotoxicity against human HepG2 cells at 20 uM after 72 hrs by MTT assay
Method in brief: (§1)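 Single-concentration screen: compound at 20 μM applied to cells plated at 1×10^3–30×10^3 cells/well (density set by cell type), 72 h at 37 °C, 5% CO2. Viability read by MTT, triplicate wells, experiment repeated three times; result given as % proliferation versus control.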

[2] = tested on: HeLa; test: Cytotoxicity against human HeLa cells after 72 hrs by MTT assay
Method in brief: (§2)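 MTT dose–response: exponentially growing HeLa (1×10^3 cells/well) or HepG2 (8×10^3 cells/well, DMEM + 10% FBS, 1 mM pyruvate) seeded, left 24 h, then given a compound range in DMSO (final <0.1%) for 72 h. MTT 0.5 mg/ml for 1 h, formazan dissolved in DMSO, read at 550 nm. IC50 vs untreated by non-linear regression, mean ± SD of at least three experiments.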

[3] = tested on: HeLa; test: Cytotoxicity against human HeLa cells at 20 uM after 72 hrs by MTT assay; method in brief: as §1
[4] = tested on: Jurkat; test: Cytotoxicity against human Jurkat cells after 72 hrs by XTT assay
Method in brief: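 Jurkat cells (RPMI 1640, 10% FBS, 2 mM glutamine) in exponential growth plated at 5.5×10^3 cells/well and treated in triplicate with a concentration range or DMSO vehicle for 72 h. XTT labeling mix added, 4 h, absorbance at 450 nm. IC50 vs untreated by non-linear regression; mean ± SD of ≥3 experiments.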

[5] = tested on: HT-29; test: Cytotoxicity against human HT-29 cells at 20 uM after 72 hrs by MTT assay; method in brief: as §1
[6] = tested on: A-375; test: Cytotoxicity against human A375 cells at 20 uM after 72 hrs by MTT assay; method in brief: as §1
[7] = tested on: MCF7; test: Cytotoxicity against human MCF7 cells at 20 uM after 72 hrs by MTT assay; method in brief: as §1
[8] = tested on: Jurkat; test: Cytotoxicity against human Jurkat cells at 20 uM after 72 hrs by XTT assay
Method in brief: (§3)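 XTT screen at a single concentration: cells seeded at 1×10^3–30×10^3 cells/well depending on cell type, exposed to 20 μM for 72 h at 37 °C, 5% CO2, then read by XTT. Triplicate wells, three independent repeats; output is % proliferation relative to control.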

[9] = tested on: MIA PaCa-2; test: Cytotoxicity against human MIAPaCa2 cells at 20 uM after 72 hrs by MTT assay; method in brief: as §1
[10] = tested on: HepG2; test: Cytotoxicity against human HepG2 cells after 72 hrs by MTT assay; conditions: HepG2, 72 h; method in brief: as §2
[11] = tested on: SH-SY5Y; test: Cytotoxicity against human SH-SY5Y cells at 20 uM after 72 hrs by XTT assay; method in brief: as §3

`C=C(C)[C@@H]1CC[C@]2(C(=O)n3ccnc3)CC[C@]3(C)[C@H](CC[C@@H]4[C@@]5(C)C=C(O)C(=O)C(C)(C)[C@@H]5CC[C@]43C)[C@@H]12` was tested, and the Activity [1] was “Active”, the IC50 [2] was 4.6 µM and the Activity [3] was “Active”. The IC50 [4] was 7 µM, the Activity [5] was “Active” and the Activity [6] was “Active”. For the same compound, the Activity [7] was “Active”, the Activity [8] was “Active” and the Activity [9] was “Active”. The IC50 [10] was 6.5 µM and the Activity [11] was “Active”.

In the case of `C=C(C)[C@@H]1CC[C@]2(CO)CC[C@]3(C)[C@H](CC[C@@H]4[C@@]5(C)CC[C@H](OC(=O)n6ccnc6)C(C)(C)[C@@H]5CC[C@]43C)[C@@H]12`, the IC50 [2] is reported as 3 µM, the IC50 [4] is reported as 11.1 µM and the IC50 [10] is reported as 2 µM.

For `C=C(C)[C@@H]1CC[C@]2(COC(=O)n3ccnc3)CC[C@]3(C)[C@H](CC[C@@H]4[C@@]5(C)CC[C@H](OC(C)=O)C(C)(C)[C@@H]5CC[C@]43C)[C@@H]12`, the IC50 [2] was > 30 µM, the IC50 [4] was > 30 µM and the IC50 [10] was > 30 µM.

With `C=C(C)[C@@H]1CC[C@]2(C(=O)O)CC[C@]3(C)[C@H](CC[C@@H]4[C@@]5(C)CC[C@H](OC(=O)n6ccnc6)C(C)(C)[C@@H]5CC[C@]43C)[C@@H]12` the Activity [1] was “Active”, the IC50 [2] was 5.1 µM and the Activity [3] was “Active”. For the same compound, the IC50 [4] was 5.2 µM, the Activity [5] was “Active” and the Activity [6] was “Active”. For the same compound, the Activity [7] was “Active”, the Activity [8] was “Active” and the Activity [9] was “Active”. The IC50 [10] was 6.2 µM and the Activity [11] was “Active”.

`C=C(C)[C@@H]1CC[C@]2(C(=O)n3ccnc3)CC[C@]3(C)[C@H](CC[C@@H]4[C@@]5(C)CCC(=O)C(C)(C)[C@@H]5CC[C@]43C)[C@@H]12` gave an IC50 [2] of 2 µM, an IC50 [4] of 1.4 µM and an IC50 [10] of 0.8 µM.

In the case of `C=C(C)[C@@H]1CC[C@]2(C(=O)O)CC[C@]3(C)[C@H](CC[C@@H]4[C@@]5(C)CC[C@H](O)C(C)(C)[C@@H]5CC[C@]43C)[C@@H]12` [BETULINIC ACID], the Activity [1] is reported as “Active”, the IC50 [2] is reported as 26 µM and the Activity [3] is reported as “Active”. For the same compound, the IC50 [4] was 26.9 µM, the Activity [5] was “Active” and the Activity [6] was “Active”. The Activity [7] was “Active”, the Activity [8] was “Active” and the Activity [9] was “Active”. The IC50 [10] was 36.4 µM and the Activity [11] was “Active”.

In the case of `C=C(C)[C@@H]1CC[C@]2(COC(=O)n3ccnc3)CC[C@]3(C)[C@H](CC[C@@H]4[C@@]5(C)CC[C@H](OC(=O)n6ccnc6)C(C)(C)[C@@H]5CC[C@]43C)[C@@H]12`, the IC50 [2] is reported as > 30 µM, the IC50 [4] is reported as > 30 µM and the IC50 [10] is reported as > 30 µM.

For `C=C(C)[C@@H]1CC[C@]2(COC(C)=O)CC[C@]3(C)[C@H](CC[C@@H]4[C@@]5(C)CC[C@H](OC(=O)n6ccnc6)C(C)(C)[C@@H]5CC[C@]43C)[C@@H]12`, the IC50 [2] was > 30 µM, the IC50 [4] was > 30 µM and the IC50 [10] was > 30 µM.

With `C=C(C)[C@@H]1CC[C@]2(C(=O)n3ccnc3)CC[C@]3(C)[C@H](CC[C@@H]4[C@@]5(C)CC[C@H](OC(=O)n6ccnc6)C(C)(C)[C@@H]5CC[C@]43C)[C@@H]12` the IC50 [2] was 8.2 µM, the IC50 [4] was 6 µM and the IC50 [10] was 2.9 µM.

`C[C@@H](C=O)[C@@H]1CC[C@]2(COC(=O)n3ccnc3)CC[C@]3(C)[C@H](CC[C@@H]4[C@@]5(C)CC[C@H](O)C(C)(C)[C@@H]5CC[C@]43C)[C@@H]12` was tested, and the Activity [1] was “Active”, the IC50 [2] was 11.1 µM and the Activity [3] was “Active”. For the same compound, the IC50 [4] was 13.7 µM, the Activity [5] was “Active” and the Activity [6] was “Active”. The Activity [7] was “Active”, the Activity [8] was “Active” and the Activity [9] was “Active”. The IC50 [10] was 11.5 µM and the Activity [11] was “Active”.

`C=C(C)[C@@H]1CC[C@]2(C(=O)n3ccnc3)CC[C@]3(C)[C@H](CC[C@@H]4[C@@]5(C)C=C(OC(=O)n6ccnc6)C(=O)C(C)(C)[C@@H]5CC[C@]43C)[C@@H]12` gave an IC50 [2] of 3.9 µM, an IC50 [4] of 8.1 µM and an IC50 [10] of 4 µM.

`C=C(COC)[C@@H]1CC[C@]2(COC(=O)n3ccnc3)CC[C@]3(C)[C@H](CC[C@@H]4[C@@]5(C)CC[C@H](OC(=O)n6ccnc6)C(C)(C)[C@@H]5CC[C@]43C)[C@@H]12` was tested, and the IC50 [2] was > 30 µM, the IC50 [4] was 16.2 µM and the IC50 [10] was 19.6 µM.

`C=C(C)[C@@H]1CC[C@]2(COC(=O)n3ccnc3)CC[C@]3(C)[C@H](CC[C@@H]4[C@@]5(C)CC[C@H](O)C(C)(C)[C@@H]5CC[C@]43C)[C@@H]12` was tested, and the Activity [1] was “Active”, the IC50 [2] was 7.6 µM and the Activity [3] was “Active”. For the same compound, the IC50 [4] was 16.3 µM, the Activity [5] was “Active” and the Activity [6] was “Active”. The Activity [7] was “Active”, the Activity [8] was “Active” and the Activity [9] was “Active”. The IC50 [10] was 4.2 µM and the Activity [11] was “Active”.

In the case of `C=C(C)[C@@H]1CC[C@]2(C(=O)n3ccnc3)CC[C@]3(C)[C@H](CC[C@@H]4[C@@]5(C)C=CC(=O)C(C)(C)[C@@H]5CC[C@]43C)[C@@H]12`, the IC50 [2] is reported as 3 µM, the IC50 [4] is reported as 2.3 µM and the IC50 [10] is reported as 1.7 µM.

With `C=C(COC)[C@@H]1CC[C@]2(COC(=O)n3ccnc3)CC[C@]3(C)[C@H](CC[C@@H]4[C@@]5(C)CC[C@H](O)C(C)(C)[C@@H]5CC[C@]43C)[C@@H]12` the Activity [1] was “Active”, the IC50 [2] was 9.8 µM and the Activity [3] was “Active”. For the same compound, the IC50 [4] was 12.2 µM, the Activity [5] was “Active” and the Activity [6] was “Active”. The Activity [7] was “Active”, the Activity [8] was “Active” and the Activity [9] was “Active”. The IC50 [10] was 8.3 µM and the Activity [11] was “Active”.

For `C[C@@H](C=O)[C@@H]1CC[C@]2(COC(=O)n3ccnc3)CC[C@]3(C)[C@H](CC[C@@H]4[C@@]5(C)CC[C@H](OC(=O)n6ccnc6)C(C)(C)[C@@H]5CC[C@]43C)[C@@H]12`, the IC50 [2] was 19.2 µM, the IC50 [4] was 20.2 µM and the IC50 [10] was 26.1 µM.

Work on `C=C(C)[C@@H]1CC[C@]2(C(=O)OC)CC[C@]3(C)[C@H](CC[C@@H]4[C@@]5(C)CC[C@H](OC(=O)n6ccnc6)C(C)(C)[C@@H]5CC[C@]43C)[C@@H]12` yielded an IC50 [2] of 8.2 µM, an IC50 [4] of 9.9 µM and an IC50 [10] of 4.3 µM.
